Test results as given in paper PMC3256319 (Investigational New Drugs, 2010).
Values joined by “and” are separate entries in the source; they are usually repeats but may differ in a detail not shown here. Identical values can stand only once.

Assays:
Safety and tolerability = assay type: in vivo, human healthy volunteers
Procedure, shortened: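 Healthy volunteers in a randomized crossover separated by a 14-day washout. Treatments were a single fasted oral 5-mg dose on day 1, or ketoconazole 400 mg/day on days 1–7 with the 5-mg dose on day 4. Safety was monitored through adverse events, vital signs, ECGs, laboratory tests and physical examinations. AEs were graded by NCI CTCAE v3.0. All subjects receiving at least one dose of any study medication were included.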

[1] = ketoconazole 400 mg; based on IC50 in human liver microsomal preparations
[2] = concurrent administration of phenytoin, one patient; cited from earlier work
[3] = Blood pressure change from baseline in crossover study; assay type: in vivo, human healthy volunteers
Procedure, shortened: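 Randomized two-way crossover in healthy volunteers with placebo on day –1 and a 14-day washout. In one arm, a single oral 5-mg dose was given on day 1 after an overnight fast of at least 8 h. In the other, oral ketoconazole 400 mg/day was given on days 1–7, with the 5-mg dose given alongside it on day 4. BP was measured before blood sampling at PK timepoints and at 10 h post-dose, expressed as time-matched change from baseline. Analysis required at least one baseline and one post-baseline reading.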

[4] = cited from earlier work
tumor growth = conditions: pre-clinical tumor growth inhibition studies; cited from earlier work
[5] = Intrinsic clearance converted from in vivo systemic clearance; parameters: species or system human healthy volunteers
[6] = assay type: in vivo, human healthy volunteers
[7] = tested on: axitinib metabolism in human liver microsomes; assay type: in vitro ADME; conditions: probe axitinib
[8] = axitinib in combination with ketoconazole
[9] = in the presence of ketoconazole

CNC(=O)c1ccccc1Sc1ccc2c(/C=C/c3ccccn3)n[nH]c2c1 [Axitinib]
tolerability (Safety and tolerability; axitinib alone, single 5-mg dose): well tolerated
tolerability (Safety and tolerability; [8]): well tolerated
predicted fold increase in axitinib geometric mean AUC0–∞ [1]: 1.8 fold
predicted fold increase in axitinib geometric mean Cmax [1]: 1.5 fold
fold reduction of axitinib AUC0–24 [2]: approximately 10 fold
fold reduction of axitinib Cmax [2]: approximately 10 fold
mean time-matched changes from baseline in BP [3, 8]: minimal
mean time-matched changes from baseline in BP ([3]; axitinib treatment alone): minimal
average axitinib plasma concentration in clinical trials ([4]; after dosing 5 mg twice daily): 0.19 ± 0.12 nmol/L
effective plasma terminal half-life [4]: 2 to 5 h
oral absolute bioavailability [4]: approximately 58%
time of peak plasma concentrations after dosing ([4]; oral, fed state): 1 to 4 h
effective axitinib concentration (tumor growth): 0.28 to 0.85 nmol/L
clearance attributed to non-metabolic pathways, share ([5]; remaining clearance): 20%
contribution of CYP3A to total CLint ([5]; sensitivity analyses): 50%
contribution of glucuronidation to total CLint ([5]; sensitivity analyses): 30%
pre-dose axitinib plasma concentration ([6]; all pre-dose samples, below lower limit of quantification): < 0.100 ng/mL
half-life ([6]; human, plasma, oral, 5 mg): 9.44 h
fold increase in axitinib geometric mean AUC0–∞ observed clinically [6, 9]: 2.06 fold and ~ 2 fold
fold increase in axitinib geometric mean Cmax observed clinically [6, 9]: 1.50 fold and ~ 1.5 fold

CC(=O)N1CCN(c2ccc(OCC3COC(Cn4ccnc4)(c4ccc(Cl)cc4Cl)O3)cc2)CC1 (stereo not drawn) [Ketoconazole, ketoconazole]
IC50 [7]: 400 nM
